Experimental data: ChEMBL document CHEMBL4043093, “2-Oxo-3, 4-dihydropyrimido[4, 5-d]pyrimidinyl derivatives as new irreversible pan fibroblast growth factor receptor (FGFR) inhibitors” (Eur J Med Chem, 2017)

How the values were obtained:
[1] = molecular target: Phosphatidylinositol 5-phosphate 4-kinase type-2 gamma (Homo sapiens) (UniProt Q8TBX8); assay: Inhibition of wild-type human partial length PIP5K2C (M1 to A421 residues) expressed in HEK293 cells assessed as residual activity at 1000 nM after 30 mins by Kinomescan method relative to control; type: cell-based
[2] = molecular target: Uncharacterized serine/threonine-protein kinase SBK3 (Homo sapiens) (UniProt P0C264); assay: Inhibition of wild-type human partial length SgK110 (L22 to R329 residues) expressed in Escherichia coli BL21 assessed as residual activity at 1000 nM after 30 mins by Kinomescan method relative to control
[3] = molecular target: Tyrosine-protein kinase Mer (Homo sapiens) (UniProt Q12866); assay: Inhibition of wild-type human partial length MERTK (R557 to L884 residues) expressed in Escherichia coli BL21 assessed as residual activity at 1000 nM after 30 mins by Kinomescan method relative to control
[4] = molecular target: Mitogen-activated protein kinase kinase kinase kinase 4 (Homo sapiens) (UniProt O95819); assay: Inhibition of wild-type human partial length MAP4K4 (M1 to R310 residues) expressed in Escherichia coli BL21 assessed as residual activity at 1000 nM after 30 mins by Kinomescan method relative to control
Plasmodium falciparum [5] = assay: Inhibition of wild-type Plasmodium falciparum full length PK5 (M1 to N288 residues) expressed in HEK293 cells assessed as residual activity at 1000 nM after 30 mins by Kinomescan method relative to control; type: cell-based
Procedure, shortened: (§1)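 Single-point screen at a fixed 1 µM, run within a 456-kinase DiscoveRx KINOMEscan panel. Each kinase's read-out is Percent Control, i.e. signal relative to a control without compound. Hits were scored by a Percent Control < 35 cut-off, and an S(35) selectivity score was calculated across the non-mutant kinases.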

[6] = molecular target: Serine/threonine-protein kinase WNK4 (Homo sapiens) (UniProt Q96J92); assay: Inhibition of wild-type human partial length WNK4 (A31 to D461 residues) expressed in HEK293 cells assessed as residual activity at 1000 nM after 30 mins by Kinomescan method relative to control; type: cell-based
[7] = molecular target: Serine/threonine-protein kinase tousled-like 1 (Homo sapiens) (UniProt Q9UKI8); assay: Inhibition of wild-type human partial length TLK1 (K447 to A754 residues) expressed in Escherichia coli BL21 assessed as residual activity at 1000 nM after 30 mins by Kinomescan method relative to control
[8] = molecular target: Serine/threonine-protein kinase Chk1 (Homo sapiens) (UniProt O14757); assay: Inhibition of wild-type human partial length CHEK1 (M1 to G289 residues) expressed in Escherichia coli BL21 assessed as residual activity at 1000 nM after 30 mins by Kinomescan method relative to control
[9] = molecular target: Mitogen-activated protein kinase 7 (Homo sapiens) (UniProt Q13164); assay: Inhibition of wild-type human partial length ERK5 (M1 to A409 residues) expressed in Escherichia coli BL21 assessed as residual activity at 1000 nM after 30 mins by Kinomescan method relative to control
[10] = molecular target: Protein kinase C theta type (Homo sapiens) (UniProt Q04759); assay: Inhibition of wild-type human partial length PRKCQ (L350 to S706 residues) expressed in Escherichia coli BL21 assessed as residual activity at 1000 nM after 30 mins by Kinomescan method relative to control
[11] = molecular target: Discoidin domain-containing receptor 2 (Homo sapiens) (UniProt Q16832); assay: Inhibition of wild-type human partial length DDR2 (V555 to E855 residues) expressed in HEK293 cells assessed as residual activity at 1000 nM after 30 mins by Kinomescan method relative to control; type: cell-based
[12] = molecular target: Calcium/calmodulin-dependent protein kinase type 1B (Homo sapiens) (UniProt Q6P2M8); assay: Inhibition of wild-type human partial length CAMK1B (W9 to A311 residues) expressed in HEK293 cells assessed as residual activity at 1000 nM after 30 mins by Kinomescan method relative to control; type: cell-based
Plasmodium falciparum [13] = assay: Inhibition of wild-type Plasmodium falciparum full length CDPK1 (M1 to S524 residues) expressed in HEK293 cells assessed as residual activity at 1000 nM after 30 mins by Kinomescan method relative to control; type: cell-based; procedure, shortened: as §1
[14] = molecular target: Calcium/calmodulin-dependent protein kinase type 1 (Homo sapiens) (UniProt Q14012); assay: Inhibition of wild-type human full length CAMK1 (M1 to L370 residues) expressed in Escherichia coli BL21 assessed as residual activity at 1000 nM after 30 mins by Kinomescan method relative to control; procedure, shortened: as §1
[15] = molecular target: Activin receptor type-2B (Homo sapiens) (UniProt Q13705); assay: Inhibition of wild-type human ACVR2B (H169 to D504 residues) expressed in Escherichia coli BL21 assessed as residual activity at 1000 nM after 30 mins by Kinomescan method relative to control; procedure, shortened: as §1
[16] = molecular target: Myosin light chain kinase, smooth muscle (Homo sapiens) (UniProt Q15746); assay: Inhibition of wild-type human full length MYLK (M854 to E1845 residues) expressed in HEK293 cells assessed as residual activity at 1000 nM after 30 mins by Kinomescan method relative to control; type: cell-based
Procedure, shortened: (§2)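 Single-concentration screen at 1 µM across a 456-kinase KINOMEscan panel. The read-out is Percent Control for each kinase.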

[17] = molecular target: Tyrosine-protein kinase HCK (Homo sapiens) (UniProt P08631); assay: Inhibition of wild-type human full length HCK (M22 to P526 residues) expressed in Escherichia coli BL21 assessed as residual activity at 1000 nM after 30 mins by Kinomescan method relative to control; procedure, shortened: as §2
[18] = molecular target: Epidermal growth factor receptor (Homo sapiens) (UniProt P00533); assay: Inhibition of wild-type human partial length EGFR (R669 to V1011 residues) expressed in Escherichia coli BL21 assessed as residual activity at 1000 nM after 30 mins by Kinomescan method relative to control
[19] = molecular target: Serine/threonine-protein kinase Sgk2 (Homo sapiens) (UniProt Q9HBY8); assay: Inhibition of wild-type human partial length SGK2 (L54 to C427 residues) expressed in HEK293 cells assessed as residual activity at 1000 nM after 30 mins by Kinomescan method relative to control; type: cell-based
[20] = molecular target: Serine/threonine-protein kinase SIK3 (Homo sapiens) (UniProt Q9Y2K2); assay: Inhibition of wild-type human partial length QSK (A90 to L395 residues) expressed in HEK293 cells assessed as residual activity at 1000 nM after 30 mins by Kinomescan method relative to control; type: cell-based
[21] = test system: Tyrosine-protein kinase ABL1 (Homo sapiens), P00519 [H396P]; assay: Inhibition of human phosphorylated ABL1 H396P mutant (S229 to K512 residues) expressed in HEK293 cells assessed as residual activity at 1000 nM after 30 mins by Kinomescan method relative to control; type: cell-based; procedure, shortened: as §1
[22] = molecular target: Serine/threonine-protein kinase D2 (Homo sapiens) (UniProt Q9BZL6); assay: Inhibition of wild-type human partial length PRKD2 (A519 to E838 residues) expressed in Escherichia coli BL21 assessed as residual activity at 1000 nM after 30 mins by Kinomescan method relative to control

Tyrosine-protein kinase Mer (Homo sapiens), sequence (Q12866 whole entry, the tested form may be a part): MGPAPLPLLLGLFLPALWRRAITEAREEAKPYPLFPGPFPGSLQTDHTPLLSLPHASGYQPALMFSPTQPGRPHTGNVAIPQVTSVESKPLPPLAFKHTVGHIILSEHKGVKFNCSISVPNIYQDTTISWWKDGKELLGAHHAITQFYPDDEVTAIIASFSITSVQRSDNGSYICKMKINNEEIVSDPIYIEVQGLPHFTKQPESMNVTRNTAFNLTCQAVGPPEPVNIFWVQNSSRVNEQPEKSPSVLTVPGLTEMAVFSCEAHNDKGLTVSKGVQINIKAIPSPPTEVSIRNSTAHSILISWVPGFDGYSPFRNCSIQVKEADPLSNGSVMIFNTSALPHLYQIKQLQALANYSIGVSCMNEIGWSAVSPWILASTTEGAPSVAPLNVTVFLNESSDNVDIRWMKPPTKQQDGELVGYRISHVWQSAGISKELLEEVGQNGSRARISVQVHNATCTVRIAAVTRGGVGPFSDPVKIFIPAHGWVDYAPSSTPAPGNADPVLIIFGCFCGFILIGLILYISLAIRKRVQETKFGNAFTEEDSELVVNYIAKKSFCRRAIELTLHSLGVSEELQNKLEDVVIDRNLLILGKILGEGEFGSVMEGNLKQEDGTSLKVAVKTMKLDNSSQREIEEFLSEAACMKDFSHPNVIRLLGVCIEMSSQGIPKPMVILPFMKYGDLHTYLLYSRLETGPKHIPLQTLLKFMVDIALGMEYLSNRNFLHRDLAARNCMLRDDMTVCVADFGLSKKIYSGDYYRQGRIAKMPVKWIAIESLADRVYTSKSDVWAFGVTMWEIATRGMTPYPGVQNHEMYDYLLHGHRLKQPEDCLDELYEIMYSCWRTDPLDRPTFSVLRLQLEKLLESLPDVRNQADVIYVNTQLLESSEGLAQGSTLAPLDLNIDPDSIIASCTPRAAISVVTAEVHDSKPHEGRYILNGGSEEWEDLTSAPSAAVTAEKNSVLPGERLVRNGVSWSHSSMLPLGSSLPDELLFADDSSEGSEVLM
Serine/threonine-protein kinase tousled-like 1 (Homo sapiens), sequence (Q9UKI8 whole entry, the tested form may be a part): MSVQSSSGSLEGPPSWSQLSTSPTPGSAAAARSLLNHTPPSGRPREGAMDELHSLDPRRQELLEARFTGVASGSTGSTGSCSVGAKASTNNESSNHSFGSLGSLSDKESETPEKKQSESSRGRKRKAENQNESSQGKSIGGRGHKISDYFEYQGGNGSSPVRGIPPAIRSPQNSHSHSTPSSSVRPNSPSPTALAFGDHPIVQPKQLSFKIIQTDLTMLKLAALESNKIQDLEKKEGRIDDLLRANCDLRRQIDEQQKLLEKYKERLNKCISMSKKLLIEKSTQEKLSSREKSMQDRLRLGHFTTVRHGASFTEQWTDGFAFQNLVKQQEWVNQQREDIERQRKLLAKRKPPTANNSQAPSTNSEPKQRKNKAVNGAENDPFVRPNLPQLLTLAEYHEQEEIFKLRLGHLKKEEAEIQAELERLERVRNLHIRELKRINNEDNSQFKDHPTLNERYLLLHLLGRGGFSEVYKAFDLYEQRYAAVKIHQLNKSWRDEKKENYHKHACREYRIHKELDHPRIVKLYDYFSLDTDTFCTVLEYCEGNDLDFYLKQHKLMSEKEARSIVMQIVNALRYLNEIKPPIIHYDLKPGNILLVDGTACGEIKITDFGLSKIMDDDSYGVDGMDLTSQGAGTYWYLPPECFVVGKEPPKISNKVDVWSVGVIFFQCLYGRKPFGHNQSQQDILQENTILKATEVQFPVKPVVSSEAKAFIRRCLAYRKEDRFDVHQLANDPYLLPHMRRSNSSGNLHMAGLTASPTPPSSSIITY
Phosphatidylinositol 5-phosphate 4-kinase type-2 gamma (Homo sapiens), sequence (Q8TBX8 whole entry, the tested form may be a part): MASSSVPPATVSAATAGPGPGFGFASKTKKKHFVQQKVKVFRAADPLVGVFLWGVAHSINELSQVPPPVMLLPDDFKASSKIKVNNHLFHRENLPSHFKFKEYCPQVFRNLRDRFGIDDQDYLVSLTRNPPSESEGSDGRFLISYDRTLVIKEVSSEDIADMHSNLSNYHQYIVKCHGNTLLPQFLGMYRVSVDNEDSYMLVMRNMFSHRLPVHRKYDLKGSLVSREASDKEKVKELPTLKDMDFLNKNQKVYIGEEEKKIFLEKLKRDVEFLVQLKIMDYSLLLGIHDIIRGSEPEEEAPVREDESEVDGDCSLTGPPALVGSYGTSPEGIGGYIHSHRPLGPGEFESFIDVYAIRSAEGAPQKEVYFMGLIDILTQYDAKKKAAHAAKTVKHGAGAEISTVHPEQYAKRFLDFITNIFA
Mitogen-activated protein kinase kinase kinase kinase 4 (Homo sapiens), sequence (O95819 2-1239 limits assumed): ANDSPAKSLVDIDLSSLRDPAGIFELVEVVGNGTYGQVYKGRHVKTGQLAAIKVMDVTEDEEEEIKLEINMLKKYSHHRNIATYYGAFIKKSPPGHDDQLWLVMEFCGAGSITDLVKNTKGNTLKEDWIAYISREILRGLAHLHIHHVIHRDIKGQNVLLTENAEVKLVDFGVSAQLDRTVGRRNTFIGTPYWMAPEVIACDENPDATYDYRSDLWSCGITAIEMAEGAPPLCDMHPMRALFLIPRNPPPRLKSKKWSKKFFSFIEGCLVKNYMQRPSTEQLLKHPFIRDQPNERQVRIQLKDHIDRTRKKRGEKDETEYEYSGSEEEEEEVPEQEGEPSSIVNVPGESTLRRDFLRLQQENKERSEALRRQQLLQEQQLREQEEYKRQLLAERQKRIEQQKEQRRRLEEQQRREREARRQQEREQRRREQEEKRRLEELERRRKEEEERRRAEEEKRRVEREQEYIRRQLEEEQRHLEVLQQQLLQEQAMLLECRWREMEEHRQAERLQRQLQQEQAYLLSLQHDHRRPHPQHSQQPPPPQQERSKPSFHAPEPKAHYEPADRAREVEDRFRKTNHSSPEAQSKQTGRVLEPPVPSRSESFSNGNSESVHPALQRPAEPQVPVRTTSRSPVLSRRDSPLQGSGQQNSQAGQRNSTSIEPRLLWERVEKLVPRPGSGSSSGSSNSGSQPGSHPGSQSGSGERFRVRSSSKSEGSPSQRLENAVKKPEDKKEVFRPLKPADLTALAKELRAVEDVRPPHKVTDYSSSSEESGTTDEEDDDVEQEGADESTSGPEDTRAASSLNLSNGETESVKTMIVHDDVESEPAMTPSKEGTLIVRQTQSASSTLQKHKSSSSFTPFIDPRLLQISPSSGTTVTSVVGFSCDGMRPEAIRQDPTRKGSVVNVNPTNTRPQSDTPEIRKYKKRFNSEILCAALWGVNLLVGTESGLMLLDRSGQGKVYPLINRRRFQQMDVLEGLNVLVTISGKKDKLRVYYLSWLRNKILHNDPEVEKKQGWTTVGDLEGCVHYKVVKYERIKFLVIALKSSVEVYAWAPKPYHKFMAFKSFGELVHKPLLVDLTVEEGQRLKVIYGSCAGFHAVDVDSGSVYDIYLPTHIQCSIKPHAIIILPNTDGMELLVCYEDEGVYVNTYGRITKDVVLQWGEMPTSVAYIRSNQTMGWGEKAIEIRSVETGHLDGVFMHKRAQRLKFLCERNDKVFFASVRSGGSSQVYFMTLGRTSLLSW
Serine/threonine-protein kinase Chk1 (Homo sapiens), sequence (O14757 whole entry, the tested form may be a part): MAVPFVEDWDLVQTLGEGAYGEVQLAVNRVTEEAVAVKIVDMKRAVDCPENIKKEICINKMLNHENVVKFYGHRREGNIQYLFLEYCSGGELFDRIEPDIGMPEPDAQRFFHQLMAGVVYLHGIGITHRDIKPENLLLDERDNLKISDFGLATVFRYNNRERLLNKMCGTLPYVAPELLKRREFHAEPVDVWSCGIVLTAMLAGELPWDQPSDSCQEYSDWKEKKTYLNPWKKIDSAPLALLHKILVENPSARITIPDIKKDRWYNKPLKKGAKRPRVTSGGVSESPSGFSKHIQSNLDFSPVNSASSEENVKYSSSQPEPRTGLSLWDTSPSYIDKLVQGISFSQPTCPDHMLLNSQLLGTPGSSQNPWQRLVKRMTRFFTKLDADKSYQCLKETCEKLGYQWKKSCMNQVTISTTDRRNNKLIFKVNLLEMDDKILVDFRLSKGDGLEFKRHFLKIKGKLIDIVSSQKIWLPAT
Activin receptor type-2B (Homo sapiens), sequence (Q13705 whole entry, the tested form may be a part): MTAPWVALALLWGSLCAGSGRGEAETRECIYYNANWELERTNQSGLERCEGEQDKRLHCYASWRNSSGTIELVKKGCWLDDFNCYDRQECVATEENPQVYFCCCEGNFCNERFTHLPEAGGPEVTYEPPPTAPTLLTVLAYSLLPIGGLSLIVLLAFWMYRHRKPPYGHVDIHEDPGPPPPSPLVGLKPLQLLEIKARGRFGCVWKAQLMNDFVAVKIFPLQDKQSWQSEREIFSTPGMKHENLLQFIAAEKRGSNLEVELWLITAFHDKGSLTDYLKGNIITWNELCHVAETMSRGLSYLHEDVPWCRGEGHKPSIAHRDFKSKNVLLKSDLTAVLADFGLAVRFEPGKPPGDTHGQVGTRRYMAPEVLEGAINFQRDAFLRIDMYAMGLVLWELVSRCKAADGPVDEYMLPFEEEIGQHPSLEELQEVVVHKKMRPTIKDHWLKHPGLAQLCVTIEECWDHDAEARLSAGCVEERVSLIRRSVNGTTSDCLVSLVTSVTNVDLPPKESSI
Tyrosine-protein kinase HCK (Homo sapiens), sequence (P08631 2-526 limits assumed): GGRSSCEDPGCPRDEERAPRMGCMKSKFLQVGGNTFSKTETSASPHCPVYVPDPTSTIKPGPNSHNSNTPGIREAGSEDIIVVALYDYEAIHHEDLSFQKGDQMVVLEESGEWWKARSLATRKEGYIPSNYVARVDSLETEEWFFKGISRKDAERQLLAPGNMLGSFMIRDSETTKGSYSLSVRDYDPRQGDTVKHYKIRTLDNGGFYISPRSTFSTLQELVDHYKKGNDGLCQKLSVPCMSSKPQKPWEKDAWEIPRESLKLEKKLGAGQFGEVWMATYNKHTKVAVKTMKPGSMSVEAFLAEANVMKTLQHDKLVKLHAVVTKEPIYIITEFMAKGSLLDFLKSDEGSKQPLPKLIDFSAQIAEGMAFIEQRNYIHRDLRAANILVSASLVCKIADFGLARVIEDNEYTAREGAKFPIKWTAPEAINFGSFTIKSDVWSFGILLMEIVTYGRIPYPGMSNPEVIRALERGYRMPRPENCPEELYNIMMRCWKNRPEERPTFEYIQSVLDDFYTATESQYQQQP

Question: Which Activity [1] does the source give for COc1cc(OC)c(Cl)c(N2Cc3cnc(Nc4ccc(F)cc4)nc3N(C3CCN(C(=O)/C=C/CN(C)C)CC3)C2=O)c1Cl here?
Answer: 6.3%

Question: And the Activity [2]?
Answer: 100%

Question: What about the Activity [3] of the same compound?
Answer: 85%

Question: What about the Activity [4] of the same compound?
Answer: 100%

Question: And the Activity (Plasmodium falciparum [5])?
Answer: 100%

Question: What about the Activity [6] of the same compound?
Answer: 100%

Question: What about the Activity [7] of the same compound?
Answer: 100%

Question: And the Activity [8]?
Answer: 100%

Question: What about the Activity [9] of the same compound?
Answer: 49%

Question: And the Activity [10]?
Answer: 100%

Question: What about the Activity [11] of the same compound?
Answer: 77%

Question: And the Activity [12]?
Answer: 100%

Question: What about the Activity (Plasmodium falciparum [13]) of the same compound?
Answer: 100%

Question: What about the Activity [14] of the same compound?
Answer: 100%

Question: And the Activity [15]?
Answer: 98%

Question: What about the Activity [16] of the same compound?
Answer: 100%

Question: What about the Activity [17] of the same compound?
Answer: 10%

Question: What about the Activity [18] of the same compound?
Answer: 91%

Question: What about the Activity [19] of the same compound?
Answer: 100%

Question: What about the Activity [20] of the same compound?
Answer: 100%

Question: What about the Activity [21] of the same compound?
Answer: 42%

Question: And the Activity [22]?
Answer: 98%
